Measured values taken from ChEMBL document CHEMBL1140308, “A new synthetic agent with potent but selective cytotoxic activity against cancer” (2005).

These molecules were tested on HL-60 (assay: Concentration required to inhibit the growth of human leukemia cancer HL-60 cell line by 50% after 120 hours; determined by MTT assay). Conditions: HL-60, 120 h.
Type: functional
Outline: (§1)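 Cells (A549, HCT-116, SK-MEL-2 in DMEM; HL-60, MCF-7 in RPMI 1640; 10% FBS) seeded at 1000-1500/well, six wells per concentration, and precultured 1 day. Added 2 µM working solution and 10-fold serial dilutions, or vehicle. MTT read at 544 nm after 120 h at 37 °C, with T0 reference plates. GI50 is 50% of control growth; ≥3 independent runs.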
`COc1ccc2nc3cc(Cl)ccc3c(NCCCN3CCN(CCCNc4ccc5ncn6c7ccccc7c(=O)c4c56)CC3)c2c1` gave a GI50 of 400 nM. In the case of `CN(CCCNc1ccc2ncn3c4ccccc4c(=O)c1c23)CCCN1C(=O)c2cccc3cc([N+](=O)[O-])cc(c23)C1=O`, the GI50 is reported as 120 nM. Work on `Nc1cc2c3c(cccc3c1)C(=O)N(CCCN1CCN(CCCNc3ccc4ncn5c6ccccc6c(=O)c3c45)CC1)C2=O` yielded a GI50 of 5 nM. For `O=C1c2cccc3cc([N+](=O)[O-])cc(c23)C(=O)N1CCCN1CCN(CCCNc2ccc3ncn4c5ccccc5c(=O)c2c34)CC1`, the GI50 was 3.5 nM. Molecule `CN(C)CCN1C(=O)c2cccc3cc([N+](=O)[O-])cc(c23)C1=O` [MITONAFIDE] has a GI50 of 45 nM.

These molecules were tested on HCT-116 (assay: Concentration required to inhibit the growth of human colon cancer HCT116 cell line by 50% to initial after 120 hours; determined using MTT assay). Conditions: HCT-116, 120 h.
Type: functional
For `COc1ccc2nc3cc(Cl)ccc3c(NCCCN3CCN(CCCNc4ccc5ncn6c7ccccc7c(=O)c4c56)CC3)c2c1`, the GI50 was 3.8 nM. Molecule `CN(CCCNc1ccc2ncn3c4ccccc4c(=O)c1c23)CCCN1C(=O)c2cccc3cc([N+](=O)[O-])cc(c23)C1=O` has a GI50 of 8 nM. `Nc1cc2c3c(cccc3c1)C(=O)N(CCCN1CCN(CCCNc3ccc4ncn5c6ccccc6c(=O)c3c45)CC1)C2=O` showed a GI50 of 2.2 nM. Molecule `O=C1c2cccc3cc([N+](=O)[O-])cc(c23)C(=O)N1CCCN1CCN(CCCNc2ccc3ncn4c5ccccc5c(=O)c2c34)CC1` has a GI50 of 0.5 nM. With `CN(C)CCN1C(=O)c2cccc3cc([N+](=O)[O-])cc(c23)C1=O` [MITONAFIDE] the GI50 was 250 nM.

These molecules were tested on A549 (assay: Concentration required for inhibition of human […] lung cancer A549 cell growth by 50%, after 120 hours; determined by MTT assay). Conditions: A549, 120 h.
Type: functional
Outline: as §1
In the case of `Nc1cc2c3c(cccc3c1)C(=O)N(CCCN1CCN(CCCNc3ccc4ncn5c6ccccc6c(=O)c3c45)CC1)C2=O`, the GI50 is reported as 2.5 nM.

The molecules below were run on HCT-116 (assay: Concentration required to cause lethality in human colon cancer HCT116 cell line by 50% after 120 hours; determined by MTT assay). Conditions: HCT-116, 120 h.
Type: functional
Outline: (§2)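 Cells (DMEM for HCT-116, SK-MEL-2, A549; RPMI 1640 for HL-60, MCF-7; 10% FBS) were seeded at 1000-1500 per well and precultured 1 day. Methanesulfonate-salt drug was added as 10-fold serial dilutions from a 2 μM working solution, six wells per concentration. MTT absorbance was read at 544 nm after 120 h at 37 °C against T0 plates. LC50 is 50% reduction of initial cell number; values are the mean of ≥3 independent determinations.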
`COc1ccc2nc3cc(Cl)ccc3c(NCCCN3CCN(CCCNc4ccc5ncn6c7ccccc7c(=O)c4c56)CC3)c2c1` gave an LC50 of over 1000 nM. For `CN(CCCNc1ccc2ncn3c4ccccc4c(=O)c1c23)CCCN1C(=O)c2cccc3cc([N+](=O)[O-])cc(c23)C1=O`, the LC50 was 220 nM. Molecule `Nc1cc2c3c(cccc3c1)C(=O)N(CCCN1CCN(CCCNc3ccc4ncn5c6ccccc6c(=O)c3c45)CC1)C2=O` has an LC50 of 80 nM. `O=C1c2cccc3cc([N+](=O)[O-])cc(c23)C(=O)N1CCCN1CCN(CCCNc2ccc3ncn4c5ccccc5c(=O)c2c34)CC1` gave an LC50 of 32 nM.

The molecules below were run on SK-MEL-2 (assay: Concentration required to inhibit the growth of human malenoma cancer SK-MEL-2 cell line by 50% after 120 hours; determined by MTT assay). Conditions: SK-MEL-2, 120 h.
Type: functional
Outline: as §1
Work on `COc1ccc2nc3cc(Cl)ccc3c(NCCCN3CCN(CCCNc4ccc5ncn6c7ccccc7c(=O)c4c56)CC3)c2c1` yielded a GI50 of 300 nM. `CN(CCCNc1ccc2ncn3c4ccccc4c(=O)c1c23)CCCN1C(=O)c2cccc3cc([N+](=O)[O-])cc(c23)C1=O` showed a GI50 of 150 nM. `Nc1cc2c3c(cccc3c1)C(=O)N(CCCN1CCN(CCCNc3ccc4ncn5c6ccccc6c(=O)c3c45)CC1)C2=O` was tested, and the GI50 was 15 nM. Work on `O=C1c2cccc3cc([N+](=O)[O-])cc(c23)C(=O)N1CCCN1CCN(CCCNc2ccc3ncn4c5ccccc5c(=O)c2c34)CC1` yielded a GI50 of 4 nM. `CN(C)CCN1C(=O)c2cccc3cc([N+](=O)[O-])cc(c23)C1=O` [MITONAFIDE] showed a GI50 of 150 nM.

The molecules below were run on A549 (assay: Concentration required to inhibit human […] lung cancer A549 cell growth by 50% after 120 hours; determined by MTT assay). Conditions: A549, 120 h.
Type: functional
Outline: as §1
`COc1ccc2nc3cc(Cl)ccc3c(NCCCN3CCN(CCCNc4ccc5ncn6c7ccccc7c(=O)c4c56)CC3)c2c1` showed a GI50 of 8 nM. Work on `CN(CCCNc1ccc2ncn3c4ccccc4c(=O)c1c23)CCCN1C(=O)c2cccc3cc([N+](=O)[O-])cc(c23)C1=O` yielded a GI50 of 25 nM. For `O=C1c2cccc3cc([N+](=O)[O-])cc(c23)C(=O)N1CCCN1CCN(CCCNc2ccc3ncn4c5ccccc5c(=O)c2c34)CC1`, the GI50 was 0.6 nM. `CN(C)CCN1C(=O)c2cccc3cc([N+](=O)[O-])cc(c23)C1=O` [MITONAFIDE] was tested, and the GI50 was 65 nM.

These molecules were tested on MCF7 (assay: Concentration required to cause lethality in human breast cancer MCF-7 cell line by 50% after 120 hours; determined by MTT assay). Conditions: MCF7, 120 h.
Type: functional
Outline: as §2
`COc1ccc2nc3cc(Cl)ccc3c(NCCCN3CCN(CCCNc4ccc5ncn6c7ccccc7c(=O)c4c56)CC3)c2c1` was tested, and the LC50 was over 1000 nM. `CN(CCCNc1ccc2ncn3c4ccccc4c(=O)c1c23)CCCN1C(=O)c2cccc3cc([N+](=O)[O-])cc(c23)C1=O` was tested, and the LC50 was over 1000 nM. With `Nc1cc2c3c(cccc3c1)C(=O)N(CCCN1CCN(CCCNc3ccc4ncn5c6ccccc6c(=O)c3c45)CC1)C2=O` the LC50 was over 1000 nM. For `O=C1c2cccc3cc([N+](=O)[O-])cc(c23)C(=O)N1CCCN1CCN(CCCNc2ccc3ncn4c5ccccc5c(=O)c2c34)CC1`, the LC50 was over 1000 nM.

The molecules below were run on HL-60 (assay: Concentration required to cause lethality in human leukemia cancer HL-60 cell line by 50% after 120 hours; determined by MTT assay). Conditions: HL-60, 120 h.
Type: functional
Outline: as §2
`COc1ccc2nc3cc(Cl)ccc3c(NCCCN3CCN(CCCNc4ccc5ncn6c7ccccc7c(=O)c4c56)CC3)c2c1` gave an LC50 of over 1000 nM. `CN(CCCNc1ccc2ncn3c4ccccc4c(=O)c1c23)CCCN1C(=O)c2cccc3cc([N+](=O)[O-])cc(c23)C1=O` gave an LC50 of 500 nM. Work on `Nc1cc2c3c(cccc3c1)C(=O)N(CCCN1CCN(CCCNc3ccc4ncn5c6ccccc6c(=O)c3c45)CC1)C2=O` yielded an LC50 of 450 nM. `O=C1c2cccc3cc([N+](=O)[O-])cc(c23)C(=O)N1CCCN1CCN(CCCNc2ccc3ncn4c5ccccc5c(=O)c2c34)CC1` showed an LC50 of 33 nM.

Same assay, conditions: HL-60, 120 h, read-out: LC50 (the source's name)
In the case of `CN(C)CCN1C(=O)c2cccc3cc([N+](=O)[O-])cc(c23)C1=O` [MITONAFIDE], the CC50 is reported as 400 nM.

The molecules below were run on A549 (assay: Concentration required to cause lethality in human […] lung cancer A549 cell line by 50% after 120 hours; determined by MTT assay). Conditions: A549, 120 h.
Type: functional
Outline: as §2
For `COc1ccc2nc3cc(Cl)ccc3c(NCCCN3CCN(CCCNc4ccc5ncn6c7ccccc7c(=O)c4c56)CC3)c2c1`, the LC50 was over 1000 nM. Molecule `CN(CCCNc1ccc2ncn3c4ccccc4c(=O)c1c23)CCCN1C(=O)c2cccc3cc([N+](=O)[O-])cc(c23)C1=O` has an LC50 of 500 nM. Work on `Nc1cc2c3c(cccc3c1)C(=O)N(CCCN1CCN(CCCNc3ccc4ncn5c6ccccc6c(=O)c3c45)CC1)C2=O` yielded an LC50 of 100 nM. `O=C1c2cccc3cc([N+](=O)[O-])cc(c23)C(=O)N1CCCN1CCN(CCCNc2ccc3ncn4c5ccccc5c(=O)c2c34)CC1` showed an LC50 of 35 nM.

These molecules were tested on MCF7 (assay: Concentration required to inhibit the growth of human breast cancer MCF-7 cell line by 50% after 120 hours; determined by MTT assay). Conditions: MCF7, 120 h.
Type: functional
Outline: as §1
For `COc1ccc2nc3cc(Cl)ccc3c(NCCCN3CCN(CCCNc4ccc5ncn6c7ccccc7c(=O)c4c56)CC3)c2c1`, the GI50 was 400 nM. For `CN(CCCNc1ccc2ncn3c4ccccc4c(=O)c1c23)CCCN1C(=O)c2cccc3cc([N+](=O)[O-])cc(c23)C1=O`, the GI50 was 50 nM. `Nc1cc2c3c(cccc3c1)C(=O)N(CCCN1CCN(CCCNc3ccc4ncn5c6ccccc6c(=O)c3c45)CC1)C2=O` was tested, and the GI50 was 32 nM. `O=C1c2cccc3cc([N+](=O)[O-])cc(c23)C(=O)N1CCCN1CCN(CCCNc2ccc3ncn4c5ccccc5c(=O)c2c34)CC1` gave a GI50 of 3.2 nM. `CN(C)CCN1C(=O)c2cccc3cc([N+](=O)[O-])cc(c23)C1=O` [MITONAFIDE] was tested, and the GI50 was 245 nM.

What follows are molecules tested on SK-MEL-2 (assay: Concentration required to cause lethality in human malenoma cancer SK-MEL-2 cell line by 50% after 120 hrs; determined by MTT assay). Conditions: SK-MEL-2, 120 h.
Type: functional
Outline: as §2
`COc1ccc2nc3cc(Cl)ccc3c(NCCCN3CCN(CCCNc4ccc5ncn6c7ccccc7c(=O)c4c56)CC3)c2c1` showed an LC50 of over 1000 nM. `CN(CCCNc1ccc2ncn3c4ccccc4c(=O)c1c23)CCCN1C(=O)c2cccc3cc([N+](=O)[O-])cc(c23)C1=O` was tested, and the LC50 was over 1000 nM. Molecule `Nc1cc2c3c(cccc3c1)C(=O)N(CCCN1CCN(CCCNc3ccc4ncn5c6ccccc6c(=O)c3c45)CC1)C2=O` has an LC50 of 750 nM. `O=C1c2cccc3cc([N+](=O)[O-])cc(c23)C(=O)N1CCCN1CCN(CCCNc2ccc3ncn4c5ccccc5c(=O)c2c34)CC1` gave an LC50 of 60 nM.
